Data on 13 compounds can be found in PubChem BioAssay.

One may read the inhibition as the relative decrease from the control value, in per cent.

Experiment [1] in a line: inhibitors of TNFa-induced NFkB p65 translocation, primary screen, imaging, HUVEC, MLSMR starter and 10KST1 sets (AID 438;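 active = inhibition above 20% together with a positive visual image hit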;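 note: compound added about 3h40 before a 20 min TNFalpha stimulation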;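 for inhibition: signal is the nuclear over cytoplasmic p65 intensity ratio per well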). Particulars: HUVEC TNFa-induced p65 nuclear translocation; cell count: measured here: nuclei count (cytotoxicity indicator), at 2.08 µM; inhibition: at 2 µM, stronger effect = higher value, 0% TNFa-plus-vehicle, 100% no-TNFa wells.
Experiment [2] can be described thus: endothelial E-selectin expression blockers – imaging, HUVEC, immunofluorescence, MLSMR starter and 10KST1 sets, primary screen (AID 487;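 active = visually confirmed hit in the image check and inhibition above 20%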;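 for inhibition: signal is fraction of cell area covered by stained E-selectin grains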;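 for nuclei count: 100% = median nuclei count of all wells on the same plate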). To be noted: HUVEC TNFalpha-induced E-selectin immunofluorescence imaging, at 2 µM; inhibition: stronger effect = higher value; nuclei count: measured here: cell number, toxicity.
A short description of experiment [3]: Primary imaging screen for DUSP6 inhibitors that restore phospho-Erk in transfected HeLa cells, chemical complementation (AID 609;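 active = compounds giving at least 50% inhibition in the cell-based MKP-3 phosphatase rescue imaging test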;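 for inhibition: phospho-Erk level distribution per well compared with pooled transfected vehicle control wells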). Particulars: HeLa MKP-3 transfected, phospho-Erk imaging KS statistic, at 10 µM, cells stimulated with TPA for 15 min.
The target of experiment [4] is Dual specificity protein phosphatase 6 (Homo sapiens) (UniProt Q16828). The experiment is described as above. To be noted: HeLa MKP-3 transfected, phospho-Erk imaging KS statistic; at 10 µM; stronger effect = higher value; cells stimulated with TPA for 15 min.
Experiment [5] has as its target Voltage-gated potassium channel subunit beta-2 (Rattus norvegicus) (UniProt P62483). Nature of the experiment: inhibitors of rat Kvbeta2 reductase activity – biochemical, NADPH fluorescence, primary screen (AID 622;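 active = fluorescence slope higher than the sample average by over 3 SD, cut at about -0.22 in these data, passing the limit was not always enough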;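 note: slope of raw intensity against log time taken from 70 to 1610 s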). To be noted: recombinant KvBeta, 4-cyanobenzaldehyde reduction, at 10 µM, stronger effect = higher value.
The target is the same in experiment [6]. Nature of the experiment: enhancers of rat Kvbeta2 NADPH turnover – biochemical, NADPH fluorescence, primary screen (AID 623;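 active = NADPH fluorescence slope more negative than the mean of all samples by about 3 SD, 99.7% confidence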;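 note: fluorescence intensity change per second fitted from 20 to 320 s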). Particulars: Recombinant KvBeta, NADPH fluorescence decrease slope, 10 min; at 10 µM; stronger effect = lower value.
Experiment [7] concerns the target Alpha-2C adrenergic receptor (Homo sapiens) (UniProt P18825). The experiment is described as follows: compounds altering alpha2C-coupled GIRK flux – cell-based, HEK293 alpha2C/GIRK1/2, thallium flux, primary screen (AID 624).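 Note: slope of fluorescence ratio to pre-addition baseline per second over 15 to 24 s.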 To be noted: thallium flux BTC fluorescence, at 10 µM, actives lie on both sides.
Experiment [8] in a line: inhibitors of larval lipid processing in zebrafish, primary screen, whole organism, PED6 fluorescence, gall bladder and intestine (AID 686;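 active = a full or partial loss of lipid-probe fluorescence in the fish gall bladder, intestine or both, judged by eye; inactive = no fluorescence loss, or compound toxic to the fish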;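 note: larvae 5 to 7 days old with five fish per well; signal comes from phospholipase A2 cleavage of quenched PED6 carried via bile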). To be noted: Zebrafish larvae PED6 lipid processing, fluorescence scoring; screened at 20 µM (by protocol). The gist of the method: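 Incubation: overnight exposure of larvae to compound plus PED6 / Test system: live zebrafish larvae aged 5-7 days, whole organism / Amount: 5 larvae per well / Read-out basis: visual per-well fluorescence inhibition score / Signal: visual fluorescence microscopy scoring of gall bladder, gut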

The nature of experiment [9]: loss of swimming-algae plug formation – whole organism, Chlamydomonas reinhardtii, WT vs cilia-less mutant, absorbance, 96-well, primary screen (AID 463189;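 active = inhibition at or above 50% relative to wild type and mutant plate controls; inactive = inhibition below 50%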;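 note: 0% = wild type cc124 cells in DMSO and 100% = ciliumless bld1 mutant cells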). To be noted: Chlamydomonas reinhardtii gravitaxis, OD600 absorbance, 2 days; at 10 µM; stronger effect = higher value.
[10] abbreviates: measured here: cell density z-score.
Where [11] appears, read: measured here: nuclear c-Myc green intensity z-score.
The mark [12] stands for this setting: measured here: nuclear pErk red intensity z-score, stronger effect = higher value.

SMILES strings stand for the structures. The source made the active and inactive calls.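 Rule for the calls, unless noted: active = fluorescence slope after compound addition differing from the mean of all screened samples at 99.7% confidence, in either direction; inactive = the rest.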

Alpha-2C adrenergic receptor (Homo sapiens), sequence (P18825 whole entry, looked up): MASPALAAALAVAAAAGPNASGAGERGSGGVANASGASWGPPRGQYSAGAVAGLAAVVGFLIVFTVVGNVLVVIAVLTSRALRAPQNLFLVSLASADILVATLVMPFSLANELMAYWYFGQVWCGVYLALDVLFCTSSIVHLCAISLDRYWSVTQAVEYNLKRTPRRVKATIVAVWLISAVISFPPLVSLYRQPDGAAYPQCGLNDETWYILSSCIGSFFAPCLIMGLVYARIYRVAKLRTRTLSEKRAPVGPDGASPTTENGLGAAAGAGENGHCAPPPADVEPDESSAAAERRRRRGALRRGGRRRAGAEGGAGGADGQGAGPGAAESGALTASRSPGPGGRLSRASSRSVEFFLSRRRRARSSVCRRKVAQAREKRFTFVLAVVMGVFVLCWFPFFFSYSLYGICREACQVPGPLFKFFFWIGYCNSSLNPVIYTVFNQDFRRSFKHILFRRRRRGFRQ
Dual specificity protein phosphatase 6 (Homo sapiens), sequence (Q16828 whole entry, looked up): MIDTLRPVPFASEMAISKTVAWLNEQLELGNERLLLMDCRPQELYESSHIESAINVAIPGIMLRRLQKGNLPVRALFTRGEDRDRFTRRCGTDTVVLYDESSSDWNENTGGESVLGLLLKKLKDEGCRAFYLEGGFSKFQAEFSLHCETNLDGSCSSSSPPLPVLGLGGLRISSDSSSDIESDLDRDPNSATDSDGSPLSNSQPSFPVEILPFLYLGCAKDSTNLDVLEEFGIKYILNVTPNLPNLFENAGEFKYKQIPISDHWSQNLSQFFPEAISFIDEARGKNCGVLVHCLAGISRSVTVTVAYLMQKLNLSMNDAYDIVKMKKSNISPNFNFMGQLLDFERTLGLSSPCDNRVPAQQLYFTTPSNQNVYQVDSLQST
Voltage-gated potassium channel subunit beta-2 (Rattus norvegicus), sequence (P62483 whole entry, looked up): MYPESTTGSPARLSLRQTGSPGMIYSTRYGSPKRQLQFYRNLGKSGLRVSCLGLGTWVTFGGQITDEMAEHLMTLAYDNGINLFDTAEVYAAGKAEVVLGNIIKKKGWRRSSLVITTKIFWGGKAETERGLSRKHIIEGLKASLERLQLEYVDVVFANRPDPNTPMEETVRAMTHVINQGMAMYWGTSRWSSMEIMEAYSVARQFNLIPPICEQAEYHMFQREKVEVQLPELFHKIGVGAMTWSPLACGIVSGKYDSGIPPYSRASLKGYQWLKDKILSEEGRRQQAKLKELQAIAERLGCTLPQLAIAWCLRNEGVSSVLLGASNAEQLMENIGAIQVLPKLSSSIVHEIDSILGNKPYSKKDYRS

With `CCOC(=O)c1ccccc1OCc1cc(/C=N/n2cncn2)ccc1OC`, the cell count in experiment [1] was 430. For the same compound, the inhibition in experiment [1] was -16.8% (inactive); in [2] it was -87.5% (inactive); in [4], -2.29% (inactive); in experiment [9], -0.944% (inactive). The compound further showed a nuclei count in experiment [2] of 169%. Further, the results for the z-score in experiment [3] (setting [10]), in experiment [3] (setting [11]) and in [3] (setting [12]) were 0.277, 0.212 and -0.384, respectively. In addition, the fluorescence slope in experiment [5] is -0.358 (inactive). Also, the NADPH fluorescence slope in [6] was 1.8e-05 (inactive). The slope in experiment [7] was 0.00447 (inactive). Moreover, the call in experiment [8] was inactive.

For `COc1ccc(-c2nc3n(c2Br)CCC3)cc1`, the cell count in experiment [1] was 587. The inhibition in [1] is -14.6% (inactive); in [2] it was -22.2% (inactive); in experiment [4], 39% (inactive); in experiment [9] it was 49.9% (inactive). Moreover, the nuclei count in [2] amounted to 162%. Besides, the z-score in experiment [3] (setting [10]) is 1.1; in [3] (setting [11]), 0.741; in experiment [3] (setting [12]) it was -1.03. Also, the fluorescence slope in experiment [5] was -0.503 (inactive). For the same compound, the NADPH fluorescence slope in experiment [6] is -2.6e-05 (inactive). Also, in experiment [7], the slope was 0.00527 (inactive). The call in experiment [8] was inactive.

Take `CCOC(=O)c1n[nH]c2ccccc12`: in experiment [1], the cell count was found to be 354. In addition, the inhibition in experiment [1] is -6.3% (inactive); in experiment [2], -168% (inactive); in experiment [4], 6.04% (inactive); in [9], -13% (inactive). This compound also showed a nuclei count in experiment [2] of 110%. For the same compound, the z-score in experiment [3] (setting [10]) was 0.791; in [3] (setting [11]), -0.274; in experiment [3] (setting [12]), -1.01. Besides, the fluorescence slope in [5] is -0.399 (inactive). In addition, the NADPH fluorescence slope in experiment [6] was 1.6e-05 (inactive). Besides, the slope in [7] was 0.00468 (inactive). Further, the compound was classed as inactive in [8].

`CSCCC(CO)NC(=O)OCc1ccccc1` (centres undefined): the cell count in [1] was determined as 562. Also, the inhibition was -15% (inactive) in experiment [1], -130% (inactive) in experiment [2], 3.97% (inactive) in experiment [4] and 2.98% (inactive) in experiment [9]. Moreover, the nuclei count in experiment [2] came out at 142%. Moreover, the z-score in experiment [3] (setting [10]) was 1.72; in experiment [3] (setting [11]), -0.612; in experiment [3] (setting [12]) it was -0.962. Also, in experiment [5], the fluorescence slope is -0.503 (inactive). For the same compound, the NADPH fluorescence slope in experiment [6] was -8.5e-05 (inactive). Further, the slope in experiment [7] was 0.00774 (inactive). Further, the result in experiment [8] was inactive.

`CCOC(=O)C1CCCN(c2nc3ccccc3nc2C(C#N)C(=O)OC(C)C)C1` (centres undefined): in experiment [1], the cell count amounted to 547. Moreover, the inhibition is -8.3% (inactive) in [1], 14.3% (inactive) in experiment [2], -7.86% (inactive) in experiment [4] and 25.2% (inactive) in [9]. The compound further gave a nuclei count in experiment [2] of 143%. In addition, the z-score was -1.02 in experiment [3] (setting [10]), 0.486 in [3] (setting [11]) and -0.3 in experiment [3] (setting [12]). Further, the fluorescence slope in experiment [5] was -0.504 (inactive). In experiment [6], the NADPH fluorescence slope is -3.6e-05 (inactive). In addition, the slope in experiment [7] is 0.00207 (inactive). For the same compound, the outcome in [8] was inactive.

Regarding `COc1ccc(OC)c2c(N)c(C#N)c(C(F)(F)C(F)(F)F)nc12`, the cell count in experiment [1] was determined as 295. In addition, the inhibition was -8.5% (inactive) in [1], 9% (inactive) in [2], 21% (inactive) in experiment [4] and -13.9% (inactive) in experiment [9]. This compound also came in with a nuclei count in experiment [2] of 85.5%. In addition, the z-score is 1 in [3] (setting [10]), -1.13 in [3] (setting [11]) and -0.419 in experiment [3] (setting [12]). Also, the fluorescence slope in experiment [5] was -0.402 (inactive). Moreover, in experiment [6], the NADPH fluorescence slope is -3.3e-05 (inactive). Besides, the slope in experiment [7] is 0.00519 (inactive). Besides, the outcome in [8] was inactive.

For the compound `COc1ccc(N/C(=N\c2nc(C)cc(C)n2)NC(=O)C(C)C)cc1OC`, the cell count in experiment [1] was 568. Besides, the inhibition in experiment [1] is -6% (inactive); in experiment [2], -158% (inactive); in experiment [4], 3.97% (inactive); in experiment [9] it was 1.34% (inactive). Besides, the nuclei count in experiment [2] was determined as 138%. The z-score in experiment [3] (setting [10]) was determined as 0.3; in [3] (setting [11]), 1.29; in experiment [3] (setting [12]), 0.284. Also, in experiment [5], the fluorescence slope is -0.481 (inactive). Moreover, the NADPH fluorescence slope in [6] was -3.5e-05 (inactive). The slope in [7] is 0.00493 (inactive). In addition, the compound was called inactive in experiment [8].

For `CCN=C1SC(C(=O)Nc2ccc(Cl)c(Cl)c2)CC(=O)N1CC` (centres undefined), the cell count in [1] was found to be 388. Besides, the inhibition in experiment [1] is -0.4% (inactive); in [2] it was -56.6% (inactive); in [4] it was 7.42% (inactive); in [9], 0.946% (inactive). The nuclei count in experiment [2] amounted to 133%. Besides, the z-score is 1.74 in [3] (setting [10]), -1.1 in experiment [3] (setting [11]) and -1.57 in experiment [3] (setting [12]). Further, in experiment [5], the fluorescence slope was -0.423 (inactive). Moreover, the NADPH fluorescence slope in experiment [6] is -0.000131 (inactive). The slope in experiment [7] was 0.00577 (inactive). The compound was classed as inactive in experiment [8].

With `C=CCNc1sc(C(=O)C2CC2)c(N)c1C#N`, in [1], the cell count turned out to be 669. The inhibition in experiment [1] was -24.9% (inactive); in experiment [2] it was -70.3% (inactive); in experiment [4], 19.4% (inactive); in experiment [9], -5.34% (inactive). In experiment [2], this compound came in with a nuclei count of 173%. For the same compound, the values for the z-score in [3] (setting [10]), in experiment [3] (setting [11]) and in experiment [3] (setting [12]) were 0.613, -1.22 and 0.948, respectively. Moreover, the fluorescence slope in experiment [5] is -0.366 (inactive). In [6], the NADPH fluorescence slope is -3.3e-05 (inactive). The slope in experiment [7] is 0.00551 (inactive). Moreover, the outcome in experiment [8] was inactive.

As for `CC(=O)N/C(=N/c1nc(C)cc(C)n1)Nc1ccc(NC(C)=O)cc1`, the cell count in experiment [1] was found to be 647. The inhibition in experiment [1] is 3.8% (inactive); in experiment [2], -35% (inactive); in experiment [4], -1.12% (inactive); in experiment [9], 1.67% (inactive). For the same compound, the nuclei count in experiment [2] stood at 154%. Further, the values for the z-score in experiment [3] (setting [10]), in experiment [3] (setting [11]) and in [3] (setting [12]) were 1.7, -1.09 and -1.09, respectively. In experiment [5], the fluorescence slope is -0.509 (inactive). In addition, the NADPH fluorescence slope in experiment [6] is -6.6e-05 (inactive). Also, the slope in experiment [7] is 0.00481 (inactive). Besides, the call in experiment [8] was inactive.

With `COc1ccc(C2CC(=O)c3sc(N)nc3C2)cc1` (centres undefined), the cell count in experiment [1] amounted to 424. The inhibition in experiment [1] is -15.2% (inactive); in [2], -328% (inactive); in [4] it was 26.6% (inactive); in [9], 0.76% (inactive). Besides, the nuclei count in [2] came to 147%. In addition, the z-score in [3] (setting [10]) is 0.261; in experiment [3] (setting [11]) it was -0.0796; in experiment [3] (setting [12]), -0.89. The fluorescence slope in experiment [5] is -0.408 (inactive). Also, the NADPH fluorescence slope in experiment [6] is -1.9e-05 (inactive). For the same compound, the slope in [7] was 0.00734 (inactive). The outcome in [8] was inactive.

Turning to `COC(=O)C1=C(C)OC(N)=C(C#N)C1c1ccc(OC)c(OC)c1OC` (centres undefined), the cell count in experiment [1] amounted to 401. Also, the inhibition in experiment [1] was -10.3% (inactive); in experiment [2], -52.9% (inactive); in experiment [4] it was 26.5% (inactive); in experiment [9], 42.2% (inactive). In [2], this compound came in with a nuclei count of 104%. The z-score was 0.861 in experiment [3] (setting [10]), -0.767 in experiment [3] (setting [11]) and -0.967 in [3] (setting [12]). For the same compound, the fluorescence slope in experiment [5] was -0.557 (inactive). Further, the NADPH fluorescence slope in experiment [6] was -8.1e-05 (inactive). For the same compound, the slope in experiment [7] was 0.00455 (inactive). Also, in experiment [8], the compound was classed as inactive.

Regarding `Cc1ccc(/C=c2\sc3n(c2=O)CN(c2ccc(Br)cc2)CN=3)o1`, the cell count in experiment [1] is 367. Moreover, the inhibition was -0.5% (inactive) in experiment [1], -127% (inactive) in [2], 22.7% (inactive) in experiment [4] and -6.84% (inactive) in experiment [9]. Besides, in [2], the nuclei count stood at 137%. For the same compound, the z-score in experiment [3] (setting [10]) was 1.52; in experiment [3] (setting [11]), -1.23; in [3] (setting [12]), -1.08. The fluorescence slope in experiment [5] is -0.389 (inactive). For the same compound, the NADPH fluorescence slope in [6] was -1.9e-05 (inactive). The slope in experiment [7] is 0.00432 (inactive). Moreover, the compound was called inactive in [8].
